# Assay results pooled from the literature.
# Each line is one published result; the experiments were not run side by side.
# CYSLTR1: Cysteinyl leukotriene receptor 1 (CYSLTR1, Homo sapiens, UniProt Q9Y271)
# BCHE: Cholinesterase (BCHE, Homo sapiens, UniProt P06276)
# MC4R: Melanocortin receptor 4 (MC4R, Homo sapiens, UniProt P32245)
Structure (SMILES),target,observed,mode,technique,tested at,inhibition
COCc1c(-c2cc3cc(C)cc(OC)c3s2)c2c(N)ncnn2c1CN1CCNC(=O)C1,"Interferon-induced, double-stranded RNA-activated protein kinase (EIF2AK2, Homo sapiens, UniProt P19525)",cell-free assay,,competition with immobilised ligand,1 µM,97.3%
CN(CCN1CCC(OC(=O)Nc2ccccc2-c2ccccc2)CC1)C(=O)c1ccc(CN2CCC(C(N)=O)CC2)cc1,CYSLTR1,ligand displacement,,radioligand,1 µM,-13%
COc1ccc2c(c1)[nH]c1c(C)nccc12,BCHE,enzyme activity,inhibitor,Ellman,1 µM,25.7%
CC(C)N1CCC[C@H]1CNC(=O)c1cn(C2CCCC2)c(=O)c2c1c1ccccc1n2C,CYSLTR1,ligand displacement,,radioligand,10 µM,22%
CCN(CC)CCCC[C@H](NC(=O)[C@H](CC(C)C)NC(=O)[C@H](C)NC(=O)[C@H](Cc1ccccc1)NC(=O)c1ccc(C(C)(C)C)cc1)C(=O)N[C@@H](CO)C(=O)OC,MC4R,ligand displacement,,radioligand,10 µM,16%
C#Cc1n[nH]c2c(-c3cn([C@@H](C)c4ccccc4)c(=O)[nH]c3=O)cc(F)cc12,"Fibroblast growth factor receptor 1 (FGFR1, Homo sapiens, UniProt P11362, V561M)",enzyme activity,inhibitor,,0.1 µM,-4.7%
C=CCn1c2cc(OC(=O)CCCCN3CCN(Cc4ccccc4F)CC3)ccc2c2ccnc(C)c21,BCHE,enzyme activity,inhibitor,Ellman,1 µM,21%
C#Cc1n[nH]c2c(-c3cn(C(C)c4ccccn4)c(=O)[nH]c3=O)cc(F)cc12 (centres unmarked),"Fibroblast growth factor receptor 4 (FGFR4, Homo sapiens, UniProt P22455)",enzyme activity,inhibitor,,1 µM,0.5%
COc1ccc(S(=O)(=O)N2CCCCC2)cc1C,MC4R,ligand displacement,,radioligand,10 µM,< 30%
C=CCn1c2cc(OC(=O)CCCCN3CCN(Cc4cccc(C(F)(F)F)c4)CC3)ccc2c2ccnc(C)c21,BCHE,enzyme activity,inhibitor,Ellman,1 µM,40.2%
O=C(Nc1cccnn1)N1CCN([C@@H]2CCOc3cc(C(F)(F)F)ccc32)CC1,CYSLTR1,ligand displacement,,,20 µM,6%
C=CCn1c2cc(OC(=O)CCCCN3CCN(Cc4cccc(F)c4)CC3)ccc2c2ccnc(C)c21,BCHE,enzyme activity,inhibitor,Ellman,1 µM,17.3%
COc1cc(CNC(=O)CCCC/C=C/C(C)C)ccc1O,"DNA dC->dU-editing enzyme APOBEC-3B (Homo sapiens, UniProt Q9UH17)",enzyme activity,inhibitor,fluorescence,100 µM,32.3%
Cn1cc(-c2cc(F)cc(N3CCn4c(cc5c4CCCC5)C3=O)c2CO)cc(Nc2ccc(N3CCN(C4COC4)CC3)cn2)c1=O,"Tyrosine-protein kinase Fgr (FGR, Homo sapiens, UniProt P09769)",enzyme activity,inhibitor,,0.1 µM,40%
